Test results taken from ChEMBL document CHEMBL1153473 (Bioorg Med Chem Lett, 2009).

Columns and labels:
[1] = molecular target: T1, Steroid 17-alpha-hydroxylase/17,20 lyase (Rattus norvegicus, UniProt P11715); assay: Inhibition of 17,20-lyase activity of rat testicular microsomal P450-17alpha
T1 sequence (P11715 whole entry): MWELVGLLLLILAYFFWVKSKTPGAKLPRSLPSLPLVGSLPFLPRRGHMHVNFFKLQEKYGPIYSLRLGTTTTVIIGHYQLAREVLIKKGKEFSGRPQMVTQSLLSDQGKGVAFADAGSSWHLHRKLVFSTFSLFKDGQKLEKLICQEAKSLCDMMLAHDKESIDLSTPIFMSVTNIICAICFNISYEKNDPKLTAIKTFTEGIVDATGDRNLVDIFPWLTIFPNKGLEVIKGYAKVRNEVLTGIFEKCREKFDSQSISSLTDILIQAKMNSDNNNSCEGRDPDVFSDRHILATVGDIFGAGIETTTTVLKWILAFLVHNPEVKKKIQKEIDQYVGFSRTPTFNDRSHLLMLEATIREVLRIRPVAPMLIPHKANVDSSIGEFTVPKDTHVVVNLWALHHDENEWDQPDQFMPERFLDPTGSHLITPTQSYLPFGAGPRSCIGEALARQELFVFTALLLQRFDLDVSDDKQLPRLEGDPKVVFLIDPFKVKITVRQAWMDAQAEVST
In short: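 Lyase reaction: rat testicular microsomes (final 0.23 mg/mL), 50 mM sodium phosphate pH 7.4, NADPH-generating system, 1 µM radiolabelled 17α-hydroxyprogesterone substrate; inhibitor added in ethanol; 37 °C prewarm 5 min, then 30 min incubation. Ether-extracted, TLC in DCM/ethyl acetate 4:1, 3H counted per spot; no-inhibitor controls. IC50 from ≥5 concentrations, each in triplicate.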

[2] = molecular target: T1, Steroid 17-alpha-hydroxylase/17,20 lyase; assay: Inhibition of 17-alpha-hydroxylase activity of rat testicular microsomal P450-17alpha
In short: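 Rat testicular microsomes (final 0.16 mg/mL) in 50 mM sodium phosphate pH 7.4 with NADPH-generating system and 1.5 µM radiolabelled progesterone; inhibitor in ethanol; 5 min prewarm at 37 °C, 15 min reaction. Ether extraction, TLC (DCM/ethyl acetate 7:3), spots scintillation-counted for 3H; no-inhibitor controls. IC50 from ≥5 concentrations in triplicate, linear regression of inhibition versus log[I].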

[3] = molecular target: T1, Steroid 17-alpha-hydroxylase/17,20 lyase; assay: Selectivity index, ratio of IC50 for 17-alpha-hydroxylase activity of rat testicular microsomal P450-17alpha to IC50 for 17,20-lyase activity of rat testicular microsomal P450-17alpha
Aromatase = molecular target: T2, Aromatase (Homo sapiens, UniProt P11511); assay: Inhibition of aromatase
T2 sequence (P11511 whole entry): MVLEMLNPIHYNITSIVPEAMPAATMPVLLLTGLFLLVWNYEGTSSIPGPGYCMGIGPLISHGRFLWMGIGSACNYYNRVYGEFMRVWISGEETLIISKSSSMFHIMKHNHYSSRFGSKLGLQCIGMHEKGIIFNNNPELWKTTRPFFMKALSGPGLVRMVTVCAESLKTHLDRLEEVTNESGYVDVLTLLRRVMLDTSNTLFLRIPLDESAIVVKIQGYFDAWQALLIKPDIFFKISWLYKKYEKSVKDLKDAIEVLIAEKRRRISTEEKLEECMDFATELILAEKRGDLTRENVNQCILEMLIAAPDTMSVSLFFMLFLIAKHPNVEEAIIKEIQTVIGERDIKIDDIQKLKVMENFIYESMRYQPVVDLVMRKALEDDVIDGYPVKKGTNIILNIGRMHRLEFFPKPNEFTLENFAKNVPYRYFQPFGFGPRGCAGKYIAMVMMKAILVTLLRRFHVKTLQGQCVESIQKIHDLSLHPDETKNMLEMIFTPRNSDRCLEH

IC50 [1] [nM] | IC50 [2] [µM] | IC50 (Aromatase) [µM] | Structure (SMILES) | Ratio IC50 [3]
70.4 | 4.84 |  | O=S(=O)(Oc1ccc(Cn2ccnc2)cc1)c1ccc(Br)cc1 | 34.6
 |  | 24.5 | Cc1ccc(Cn2ccnc2)cc1 | 
 |  | 0.88 | Fc1ccc(Cn2ccnc2)cc1 | 
85 | 6.88 |  | O=[N+]([O-])c1ccc(S(=O)(=O)Oc2ccc(Cn3ccnc3)cc2)cc1 | 80.9
101 | 6 |  | COc1ccc(S(=O)(=O)Oc2ccc(Cn3ccnc3)cc2)cc1 | 60
65.1 | 10 |  | O=S(=O)(Oc1ccc(Cn2ccnc2)cc1)c1ccc(I)cc1 | 100.1
210 | 15.9 |  | O=S(=O)(Oc1ccc(Cn2ccnc2)cc1)c1ccc(F)cc1 | 75.9

The remaining lines, values behind:

Structure (SMILES) | IC50 [1] [nM] | IC50 [2] [µM] | IC50 (Aromatase) [µM] | Ratio IC50 [3]
Ic1ccc(Cn2ccnc2)cc1 |  |  |  | 6.4
Clc1ccc(Cn2ccnc2)cc1 |  |  | 0.07 | 
Cc1ccc(S(=O)(=O)Oc2ccc(Cn3ccnc3)cc2)cc1 | 230 | 25.2 |  | 109.4
O=S(=O)(Oc1ccc(Cn2ccnc2)cc1)c1ccc(Cl)cc1 | 98.7 | 6.85 |  | 69.9
O=S(=O)(Oc1ccc(Cn2ccnc2)cc1)c1ccc(C(F)(F)F)cc1 | 291 | 64.9 |  | 223.8
CC(=O)N1CCN(c2ccc(OCC3COC(Cn4ccnc4)(c4ccc(Cl)cc4Cl)O3)cc2)CC1 (stereo not given) [KETOCONAZOLE] |  |  |  | 2.3
N#CC(C#N)=Cc1ccc(O)c(O)c1 [TYRPHOSTIN 23] |  |  | 70.6 | 
